Source: ChEMBL document CHEMBL5303300, “EUbOPEN Chemogenomics Library - Multiplex” (2023)
Values joined by “and” are separate entries in the source; they are usually repeats but may differ in a detail not shown here. Equal values may be shown once.

System: HEK-293T
Experiment: Multiplex assay against HEK293T
Assay type: toxicity, cell-based
Conditions: human, number of replicates 2
Procedure, shortened: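 Compound was added to live cells that had been stained at seeding with Hoechst33342, BioTracker Green Microtubule Cytoskeleton Dye, MitoTracker Red and Annexin V Alexa Fluor 680, and imaging followed on a CQ1 microscope at 37°C and 5% CO2. CellPathfinder machine-learning gating divided cells into Hoechst high-intensity objects or normal cells, normal cells into healthy, pyknosed or fragmented nuclei, and pyknosed cells into mitotic or apoptotic. Tubulin, mitochondrial-mass and membrane-permeability phenotypes are per cents of healthy-nucleus cells.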

[1] = 12 h, 1 µM, compound concentration 1 uM
[2] = 12 h, 10 µM, compound concentration 10 uM
[3] = 24 h, 1 µM, compound concentration 1 uM
[4] = 24 h, 10 µM, compound concentration 10 uM
[5] = 48 h, 1 µM, compound concentration 1 uM
[6] = 48 h, 10 µM, compound concentration 10 uM

With `CC(C)c1c(NC(=O)Nc2ccc(Cl)cc2)c(=O)n(-c2ccccc2)n1C` the “Population Apoptotic (%)” value [1] was 40% and 36%, the “Population Fragmented Nuclei (%)” value [1] was 3% and 2% and the “Population Healthy Nuclei (%)” value [1] was 85% and 86%. The “Population Hoechst High Intensity Objects (%)” value [1] was 6% and 5%, the “Population Membrane Permeable-Phenotype (%)” value [1] was 3% and 2% and the “Population Mitochondria Different-Phenotype (%)” value [1] was 11% and 14%. For the same compound, the “Population Mitotic Cells (%)” value [1] was 59% and 63%, the “Population Normal (%)” value [1] was 93% and 94% and the “Population Pyknosed Nuclei (%)” value [1] was 10% and 11%. For the same compound, the “Population Tubulin-Different-Phenotype (%)” value [1] was 48% and 50%, the “Total Cell Count” value [1] was 880 and 697 and the “Population Apoptotic (%)” value [2] was 49% and 41%. The “Population Fragmented Nuclei (%)” value [2] was 2% and 4%, the “Population Healthy Nuclei (%)” value [2] was 86% and 81% and the “Population Hoechst High Intensity Objects (%)” value [2] was 8% and 4%. For the same compound, the “Population Membrane Permeable-Phenotype (%)” value [2] was 4% and 6%, the “Population Mitochondria Different-Phenotype (%)” value [2] was 14% and 18% and the “Population Mitotic Cells (%)” value [2] was 50% and 58%. For the same compound, the “Population Normal (%)” value [2] was 91% and 95%, the “Population Pyknosed Nuclei (%)” value [2] was 11% and 14% and the “Population Tubulin-Different-Phenotype (%)” value [2] was 57% and 50%. For the same compound, the “Total Cell Count” value [2] was 669 and 576, the “Population Apoptotic (%)” value [3] was 36% and 39% and the “Population Fragmented Nuclei (%)” value [3] was 5%. The “Population Healthy Nuclei (%)” value [3] was 87% and 88%, the “Population Hoechst High Intensity Objects (%)” value [3] was 8% and the “Population Membrane Permeable-Phenotype (%)” value [3] was 4% and 3%. The “Population Mitochondria Different-Phenotype (%)” value [3] was 3% and 5%, the “Population Mitotic Cells (%)” value [3] was 63% and 60% and the “Population Normal (%)” value [3] was 91%. The “Population Pyknosed Nuclei (%)” value [3] was 6% and 5%, the “Population Tubulin-Different-Phenotype (%)” value [3] was 27% and 32% and the “Total Cell Count” value [3] was 1449 and 1121. For the same compound, the “Population Apoptotic (%)” value [4] was 54% and 40%, the “Population Fragmented Nuclei (%)” value [4] was 6% and the “Population Healthy Nuclei (%)” value [4] was 85% and 83%. For the same compound, the “Population Hoechst High Intensity Objects (%)” value [4] was 8% and 5%, the “Population Membrane Permeable-Phenotype (%)” value [4] was 3% and the “Population Mitochondria Different-Phenotype (%)” value [4] was 5% and 8%. The “Population Mitotic Cells (%)” value [4] was 45% and 59%, the “Population Normal (%)” value [4] was 91% and 94% and the “Population Pyknosed Nuclei (%)” value [4] was 7% and 10%. For the same compound, the “Population Tubulin-Different-Phenotype (%)” value [4] was 37% and 33%, the “Total Cell Count” value [4] was 1033 and 815 and the “Population Apoptotic (%)” value [5] was 10% and 15%. The “Population Fragmented Nuclei (%)” value [5] was 14% and 10%, the “Population Healthy Nuclei (%)” value [5] was 83% and 86% and the “Population Hoechst High Intensity Objects (%)” value [5] was 9% and 10%. The “Population Membrane Permeable-Phenotype (%)” value [5] was 5% and 3%, the “Population Mitochondria Different-Phenotype (%)” value [5] was 0% and the “Population Mitotic Cells (%)” value [5] was 89% and 84%. For the same compound, the “Population Normal (%)” value [5] was 90% and 89%, the “Population Pyknosed Nuclei (%)” value [5] was 2% and 3% and the “Population Tubulin-Different-Phenotype (%)” value [5] was 13% and 15%. For the same compound, the “Total Cell Count” value [5] was 3573 and 2488, the “Population Apoptotic (%)” value [6] was 16% and 17% and the “Population Fragmented Nuclei (%)” value [6] was 15% and 13%. For the same compound, the “Population Healthy Nuclei (%)” value [6] was 81% and 83%, the “Population Hoechst High Intensity Objects (%)” value [6] was 8% and 9% and the “Population Membrane Permeable-Phenotype (%)” value [6] was 7% and 4%. For the same compound, the “Population Mitochondria Different-Phenotype (%)” value [6] was 0% and 1%, the “Population Mitotic Cells (%)” value [6] was 83% and 82% and the “Population Normal (%)” value [6] was 91% and 90%. The “Population Pyknosed Nuclei (%)” value [6] was 3% and 2%, the “Population Tubulin-Different-Phenotype (%)” value [6] was 19% and 15% and the “Total Cell Count” value [6] was 2549 and 1775.

`CS(=O)(=O)c1ccc(C(=O)Nc2cccc(COc3cc(F)c(Br)cc3CN3CC[C@H](O)C3)c2)c(Cl)c1.O=CO` was tested, and the “Population Apoptotic (%)” value [1] was 58% and 54%, the “Population Pyknosed Nuclei (%)” value [1] was 13% and 21% and the “Total Cell Count” value [1] was 586 and 531. The “Population Apoptotic (%)” value [2] was 57% and 73%, the “Population Mitotic Cells (%)” value [2] was 42% and the “Population Pyknosed Nuclei (%)” value [2] was 11% and 17%. The “Total Cell Count” value [2] was 505 and 443, the “Population Apoptotic (%)” value [3] was 53% and 54% and the “Population Mitotic Cells (%)” value [3] was 46%. For the same compound, the “Population Pyknosed Nuclei (%)” value [3] was 11% and 10%, the “Total Cell Count” value [3] was 800 and 910 and the “Population Apoptotic (%)” value [4] was 65% and 73%. For the same compound, the “Population Mitotic Cells (%)” value [4] was 34%, the “Population Pyknosed Nuclei (%)” value [4] was 16% and 13% and the “Total Cell Count” value [4] was 426 and 549. The “Population Apoptotic (%)” value [5] was 18% and 28%, the “Population Mitotic Cells (%)” value [5] was 81% and 71% and the “Population Pyknosed Nuclei (%)” value [5] was 3% and 4%. The “Total Cell Count” value [5] was 2227 and 1546, the “Population Apoptotic (%)” value [6] was 61% and 60% and the “Population Mitotic Cells (%)” value [6] was 38% and 39%. For the same compound, the “Population Pyknosed Nuclei (%)” value [6] was 10% and 8% and the “Total Cell Count” value [6] was 595 and 738.

For `Cc1ccc2c(N)c(C(=O)NC3CCc4cc(N5CC6CCC(C5)N6)ccc4C3)sc2n1.O=CO` (stereo not drawn), the “Population Apoptotic (%)” value [1] was 50% and 60%, the “Population Fragmented Nuclei (%)” value [1] was 3% and 5% and the “Population Healthy Nuclei (%)” value [1] was 85% and 82%. For the same compound, the “Population Hoechst High Intensity Objects (%)” value [1] was 12% and 13%, the “Population Membrane Permeable-Phenotype (%)” value [1] was 2% and 1% and the “Population Mitochondria Different-Phenotype (%)” value [1] was 57% and 50%. The “Population Mitotic Cells (%)” value [1] was 50% and 39%, the “Population Normal (%)” value [1] was 87% and 86% and the “Population Pyknosed Nuclei (%)” value [1] was 11%. The “Population Tubulin-Different-Phenotype (%)” value [1] was 79% and 80%, the “Total Cell Count” value [1] was 342 and 430 and the “Population Apoptotic (%)” value [2] was 77% and 90%. The “Population Fragmented Nuclei (%)” value [2] was 7% and 15%, the “Population Healthy Nuclei (%)” value [2] was 66% and 63% and the “Population Hoechst High Intensity Objects (%)” value [2] was 66% and 71%. For the same compound, the “Population Membrane Permeable-Phenotype (%)” value [2] was 15% and 21%, the “Population Mitochondria Different-Phenotype (%)” value [2] was 60% and 54% and the “Population Mitotic Cells (%)” value [2] was 22% and 9%. The “Population Normal (%)” value [2] was 33% and 28%, the “Population Pyknosed Nuclei (%)” value [2] was 26% and 21% and the “Population Tubulin-Different-Phenotype (%)” value [2] was 68% and 63%. The “Total Cell Count” value [2] was 206 and 183, the “Population Apoptotic (%)” value [3] was 58% and 60% and the “Population Fragmented Nuclei (%)” value [3] was 5% and 3%. The “Population Healthy Nuclei (%)” value [3] was 86% and 89%, the “Population Hoechst High Intensity Objects (%)” value [3] was 13% and 16% and the “Population Membrane Permeable-Phenotype (%)” value [3] was 1% and 2%. The “Population Mitochondria Different-Phenotype (%)” value [3] was 60% and 50%, the “Population Mitotic Cells (%)” value [3] was 41% and 40% and the “Population Normal (%)” value [3] was 86% and 83%. For the same compound, the “Population Pyknosed Nuclei (%)” value [3] was 8% and 6%, the “Population Tubulin-Different-Phenotype (%)” value [3] was 72% and 71% and the “Total Cell Count” value [3] was 413 and 427. For the same compound, the “Population Apoptotic (%)” value [4] was 95% and 72%, the “Population Fragmented Nuclei (%)” value [4] was 11% and 14% and the “Population Healthy Nuclei (%)” value [4] was 59% and 66%. The “Population Hoechst High Intensity Objects (%)” value [4] was 67% and 66%, the “Population Membrane Permeable-Phenotype (%)” value [4] was 14% and 13% and the “Population Mitochondria Different-Phenotype (%)” value [4] was 66% and 63%. The “Population Normal (%)” value [4] was 32% and 33%, the “Population Pyknosed Nuclei (%)” value [4] was 29% and 19% and the “Population Tubulin-Different-Phenotype (%)” value [4] was 61% and 55%. The “Total Cell Count” value [4] was 216 and 168, the “Population Apoptotic (%)” value [5] was 40% and 66% and the “Population Fragmented Nuclei (%)” value [5] was 5%. For the same compound, the “Population Healthy Nuclei (%)” value [5] was 88% and 87%, the “Population Hoechst High Intensity Objects (%)” value [5] was 8% and 10% and the “Population Membrane Permeable-Phenotype (%)” value [5] was 1% and 0%. The “Population Mitochondria Different-Phenotype (%)” value [5] was 32% and 41%, the “Population Mitotic Cells (%)” value [5] was 59% and 33% and the “Population Normal (%)” value [5] was 91% and 89%. The “Population Pyknosed Nuclei (%)” value [5] was 5% and 7%, the “Population Tubulin-Different-Phenotype (%)” value [5] was 61% and 73% and the “Total Cell Count” value [5] was 596 and 593. The “Population Apoptotic (%)” value [6] was 77% and 87%, the “Population Fragmented Nuclei (%)” value [6] was 9% and 15% and the “Population Healthy Nuclei (%)” value [6] was 57% and 60%. For the same compound, the “Population Hoechst High Intensity Objects (%)” value [6] was 67%, the “Population Membrane Permeable-Phenotype (%)” value [6] was 14% and 10% and the “Population Mitochondria Different-Phenotype (%)” value [6] was 63% and 70%. For the same compound, the “Population Mitotic Cells (%)” value [6] was 22% and 12%, the “Population Normal (%)” value [6] was 32% and the “Population Pyknosed Nuclei (%)” value [6] was 32% and 24%. For the same compound, the “Population Tubulin-Different-Phenotype (%)” value [6] was 48% and 57% and the “Total Cell Count” value [6] was 254 and 203.

For `CS(=O)(=O)c1ccc(C(=O)Nc2ccc(F)c(COc3ccc(Br)cc3CNCCO)c2)c(Cl)c1.O=CO`, the “Population Apoptotic (%)” value [1] was 55% and 59%, the “Population Healthy Nuclei (%)” value [1] was 78% and 76% and the “Population Mitotic Cells (%)” value [1] was 44% and 40%. For the same compound, the “Total Cell Count” value [1] was 571 and 534, the “Population Apoptotic (%)” value [2] was 71% and 70% and the “Population Healthy Nuclei (%)” value [2] was 84% and 78%. For the same compound, the “Population Mitotic Cells (%)” value [2] was 28% and 30%, the “Total Cell Count” value [2] was 446 and 461 and the “Population Apoptotic (%)” value [3] was 57% and 61%. For the same compound, the “Population Healthy Nuclei (%)” value [3] was 79% and 77%, the “Population Mitotic Cells (%)” value [3] was 42% and 38% and the “Total Cell Count” value [3] was 845 and 808. For the same compound, the “Population Apoptotic (%)” value [4] was 72% and 81%, the “Population Healthy Nuclei (%)” value [4] was 75% and the “Population Mitotic Cells (%)” value [4] was 28% and 18%. The “Total Cell Count” value [4] was 456, the “Population Apoptotic (%)” value [5] was 30% and 39% and the “Population Healthy Nuclei (%)” value [5] was 79% and 83%. The “Population Mitotic Cells (%)” value [5] was 69% and 60%, the “Total Cell Count” value [5] was 2082 and 1679 and the “Population Apoptotic (%)” value [6] was 82% and 80%. For the same compound, the “Population Healthy Nuclei (%)” value [6] was 75%, the “Population Mitotic Cells (%)” value [6] was 17% and 19% and the “Total Cell Count” value [6] was 675 and 612.
